Assay results pooled from the literature.
Compare with care: the assays were run in different laboratories.
Read-out: cell growth or viability

SMILES | cell line | technique | tested at | time | measurement | result
COc1cc(OC)c2c(=O)cc(-c3ccccc3)oc2c1-c1c(OC)cc(OC)c2c(=O)cc(-c3ccccc3)oc12 | HS27 | MTT | – | 24 h | CC50 | > 200 µM
C[C@]1(CO)[C@H]2CC[C@@H]3CN(Cc4ccco4)[C@@H](C4=CCOC4=O)C[C@H]3[C@]2(C)CC[C@H]1O | MRC5 | ATP luminescence | 25 µM | 72 h | cell death | -0.1%
Cc1cn([C@@H]2C[C@H](O)[C@@H](CNC(=O)Nc3ccc(-c4ccccc4)cc3)O2)c(=O)[nH]c1=O | MRC5 | – | – | – | CC50 | > 50 µM
NCC(NC(=O)c1ccc(-c2ccc(C(F)(F)F)c(F)c2)[nH]1)c1nc(CO)cs1 (stereo not drawn) | U87.CD4.CXCR4 | XTT | – | 72 h | CC50 | 35 µM
C[C@]1(CO)[C@H]2CC[C@@H]3CN(Cc4cccs4)[C@@H](C4=CCOC4=O)C[C@H]3[C@]2(C)CC[C@H]1O | MRC5 | ATP luminescence | 25 µM | 72 h | cell death | -7.4%
COc1cc2ccc(=O)oc2cc1OC | MRC5 | MTT | – | 24 h | IC50 | > 100 µM
COc1cc(C)cc2oc(-c3ccc(Br)cc3)cc(=O)c12 | HS27 | MTT | – | 24 h | CC50 | > 200 µM
COc1cccc2c1C(=O)c1c(O)c3c(c(O)c1C2=O)C[C@@](O)(C(=O)CO)C[C@@H]3O[C@H]1C[C@H](N)[C@H](O)[C@H](C)O1 | MDA-MB-231 | MTT | 25 µM | 48 h | viability | 33.8%
COc1cc(C)cc2oc(-c3ccc(N(C)C)cc3)cc(=O)c12 | HS27 | MTT | – | 24 h | CC50 | 141 µM
CC1(C)OC[C@@]2(C)[C@H]3CC[C@@H]4CN(Cc5ccccc5C5CC5)[C@@H](C5=CCOC5=O)C[C@H]4[C@]3(C)CC[C@H]2O1 | MRC5 | ATP luminescence | 25 µM | 72 h | cell death | 16.7%
CC(C)(C)CC(C)(C)Nc1c(-c2cccc(C#N)c2)nc2ncccn12 | MDA-MB-231 | MTT | 25 µM | 48 h | viability | 75.8%
COc1cc(OC)c2c(=O)cc(-c3ccc(C(F)(F)F)cc3)oc2c1 | HS27 | MTT | – | 24 h | CC50 | > 200 µM
